# Data: ChEMBL document CHEMBL1121382, “Inhibitors of polyamine biosynthesis. 8. Irreversible inhibition of mammalian S-adenosyl-L-methionine decarboxylase by substrate analogues” (J Med Chem, 1980)
# T1: S-adenosylmethionine decarboxylase proenzyme (Rattus norvegicus) (UniProt P17708)
# T1 sequence (whole entry): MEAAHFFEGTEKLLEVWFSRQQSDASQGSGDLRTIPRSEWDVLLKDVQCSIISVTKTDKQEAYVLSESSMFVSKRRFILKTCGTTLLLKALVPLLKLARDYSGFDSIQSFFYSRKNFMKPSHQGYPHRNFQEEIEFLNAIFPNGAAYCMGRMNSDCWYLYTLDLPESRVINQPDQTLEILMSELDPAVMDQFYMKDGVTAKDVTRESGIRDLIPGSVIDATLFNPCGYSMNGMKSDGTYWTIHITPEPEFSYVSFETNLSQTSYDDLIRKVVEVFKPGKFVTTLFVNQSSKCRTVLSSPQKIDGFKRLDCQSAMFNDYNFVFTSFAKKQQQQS
# T2: S-adenosylmethionine decarboxylase proenzyme (Rattus norvegicus, UniProt P17708)
# T2 sequence (P17708 whole entry): T1 sequence (whole entry)
# B1: S-adenosylmethionine decarboxylase proenzyme (Rattus norvegicus), P17708 (protein)
# chain: T1 sequence (whole entry)
# Experiments:
# [1] = biological target: T1, S-adenosylmethionine decarboxylase proenzyme (Rattus norvegicus); test: Tested for S-adenosyl-L-methionine decarboxylase activity recovered after 80 min of 0.2 nM compound in incubation media; assay type: functional; conditions: in the assay text read “0.2 mM” for “0.2 nM”
# Summary of the method: (§1)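 Partially purified rat liver AdoMetDC (ammonium sulfate, then MGBG-Sepharose) preincubated at 37 °C, pH 7.0, with BSA and 0.2 mM inhibitor, no reductant. Aliquots removed at 40 or 80 min, then assayed 30 min at 37 °C in phosphate pH 7.0 with 2.5 mM putrescine, DTT and 0.2 mM [1-14C]AdoMet. Released 14CO2 trapped and counted; activity given as % of buffer-only control at the same time.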
# [2] = biological target: T2, S-adenosylmethionine decarboxylase proenzyme; test: Tested for inhibition against S-adenosyl-L-methionine decarboxylase from rat liver
# Summary of the method: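 Partially purified rat liver enzyme; 0.1 M sodium phosphate pH 7.0, 2.5 mM DTT, 2.5 mM putrescine; S-[1-14C]adenosyl-L-methionine at 2.0 × 10⁻⁶ to 1.60 × 10⁻⁴ M; inhibitor 6.25 × 10⁻⁵, 1.25 × 10⁻⁴, 2.50 × 10⁻⁴ M; 30 min, 37 °C; released 14CO2 trapped in ethanolamine and counted, blank-corrected; apparent Ki from short incubations.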
# [3] = biological target: T1, S-adenosylmethionine decarboxylase proenzyme (Rattus norvegicus); test: Tested for S-adenosyl-L-methionine decarboxylase activity recovered after 80 min of 0.4 mM compound in incubation media
# [4] = biological target: T1, S-adenosylmethionine decarboxylase proenzyme (Rattus norvegicus); test: Tested for S-adenosyl-L-methionine decarboxylase activity recovered after 40 min of 0.4 mM compound in incubation media
# [5] = biological target: T1, S-adenosylmethionine decarboxylase proenzyme (Rattus norvegicus); test: Tested for S-adenosyl-L-methionine decarboxylase activity recovered after 40 min of 0.2 nM compound in incubation media; assay type: functional; conditions: in the assay text read “0.2 mM” for “0.2 nM”; summary of the method: as §1
# [6] = biological target: T1, S-adenosylmethionine decarboxylase proenzyme (Rattus norvegicus); test: Tested for S-adenosyl-L-methionine decarboxylase activity recovered after 40 min of 0.2 mM + 1 mM NaBH3CN compound in incubation media
# [7] = biological target: T1, S-adenosylmethionine decarboxylase proenzyme (Rattus norvegicus); test: Tested for S-adenosyl-L-methionine decarboxylase activity recovered after 40 min of 0.2 mM compound in incubation media; assay type: functional
# Summary of the method: (§2)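 Rat liver enzyme (105000g supernatant from livers of male Sprague-Dawley rats, ammonium sulfate 35–65% cut, methylglyoxal bis(guanylhydrazone)-Sepharose eluate) preincubated at 37 °C, pH 7.0, with 0.3 mg BSA, inhibitor 0, 0.2 or 0.4 mM, ±1.0 mM sodium cyanoborohydride. Aliquots taken at 0, 40, 80 min; activity assayed at 0.2 mM substrate; expressed as % of no-addition control.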
# [8] = biological target: T1, S-adenosylmethionine decarboxylase proenzyme (Rattus norvegicus); test: Tested for S-adenosyl-L-methionine decarboxylase activity recovered after 40 min of 0.2 mM + 1 mM NaBH3CN compound in incubation media; assay type: functional; summary of the method: as §2
# [9] = biological target: T1, S-adenosylmethionine decarboxylase proenzyme (Rattus norvegicus); test: Tested for S-adenosyl-L-methionine decarboxylase activity recovered after 80 min of 0.2 mM compound in incubation media; assay type: functional; summary of the method: as §2
# [10] = biological target: T1, S-adenosylmethionine decarboxylase proenzyme (Rattus norvegicus); test: Tested for S-adenosyl-L-methionine decarboxylase activity recovered after 40 min of 0.4 mM compound in incubation media; assay type: functional; summary of the method: as §2
# [11] = biological target: T1, S-adenosylmethionine decarboxylase proenzyme (Rattus norvegicus); test: Tested for S-adenosyl-L-methionine decarboxylase activity recovered after 80 min of 0.4 mM compound in incubation media; assay type: functional; summary of the method: as §2
# [12] = substrate: C[S+](CC[C@H](N)C(=O)[O-])C[C@H]1O[C@@H](n2cnc3c(N)ncnc32)[C@H](O)[C@@H]1O
molecule,measurement,setting,value
CC(N)CC[S+](C)C[C@H]1O[C@@H](n2cnc3c(N)ncnc32)[C@H](O)[C@@H]1O (some centres undefined),Activity,[1],66%
same,Ki,[2],120 µM
same,Activity,[3],42%
same,Activity,[4],65%
same,Activity,[5],75%
same,Activity,[6],21%
C[S+](CCC(C)(N)C(=O)O)C[C@H]1O[C@@H](n2cnc3c(N)ncnc32)[C@H](O)[C@@H]1O (some centres undefined),Activity,[7],89%
same,Activity,[8],50%
same,Ki,[2],180 µM
same,Activity,[9],81%
same,Activity,[10],77%
same,Activity,[11],62%
CN(CCCN)C[C@H]1O[C@@H](n2cnc3c(N)ncnc32)[C@H](O)[C@@H]1O,Activity,[1],97%
same,Ki,[2],110 µM
same,Activity,[3],97%
same,Activity,[4],93%
same,Activity,[5],95%
same,Activity,[6],94%
B1,Km,[12],51.4 µM
